Experimental data published in ChEMBL document CHEMBL1126046, “Geiparvarin analogues. 3. Synthesis and cytostatic activity of 3(2H)-furanone and 4,5-dihydro-3(2H)-furanone congeners of geiparvarin, containing a geraniol-like fragment in the side chain” (J Med Chem, 1992).
In brackets after ≈: the same amount, converted by molar mass.

Key:
Raji [1] = assay: Inhibitory effect on the proliferation of human B-lymphoblast Raji cells.; assay type: functional, cell-based
Outline: (§1)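 7.5 × 10^4 cells in growth medium were exposed in microplate wells to a range of compound concentrations. Proliferation ran 72 h at 37 °C under humidified, CO2-controlled conditions, followed by Coulter counter cell counts. IC50 is the compound concentration giving 50% inhibition of proliferation.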

L1210 [2] = assay: Inhibitory effect on the proliferation of murine leukemia L1210 cells.; assay type: functional, cell-based; conditions: Mus musculus
Outline: (§2)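 5 × 10^4 cells were suspended in growth medium in microplate wells with varying concentrations of compound. They grew for 48 h at 37 °C in a humidified CO2-controlled atmosphere and were then counted in a Coulter counter. IC50 is the concentration inhibiting cell proliferation by 50%.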

[3] = Inhibitory effect on the proliferation of murine mammary carcinoma FM3A cells; assay type: functional, cell-based; conditions: Mus musculus; outline: as §2
[4] = Inhibitory effect on the proliferation of human T-lymphoblast molt/4F cells; assay type: functional; outline: as §1
MT4 [5] = assay: Inhibitory effect on the proliferation of human T-lymphocyte MT-4 cells; assay type: functional, cell-based
Outline: (§3)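 MT-4 cells (7.5 × 10^4 per well) in growth medium were incubated with graded compound concentrations for 120 h at 37 °C in a humidified CO2 atmosphere. Cell viability was assessed by trypan blue dye exclusion. IC50 is the concentration required for 50% inhibition of proliferation.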

[6] = Inhibitory effect on the proliferation of T-lymphoblast molt/4F cells.; assay type: functional; conditions: Homo sapiens; outline: as §1
MT4 [7] = assay: Inhibitory effect on the proliferation of human T-lymphocyte MT-4 cells.; assay type: functional, cell-based; outline: as §3
L1210 [8] = assay: Inhibitory effect on the proliferation of murine leukemia L1210 cells; assay type: functional, cell-based; conditions: Mus musculus; outline: as §2
Raji [9] = assay: Inhibitory effect on the proliferation of human B-lymphoblast Raji cells; assay type: functional, cell-based; outline: as §1

Row | SMILES | IC50 (Raji [1]) | IC50 (L1210 [2]) | IC50 [3] | IC50 [4] | IC50 (MT4 [5]) | IC50 [6] | IC50 (MT4 [7]) | IC50 (L1210 [8]) | IC50 (Raji [9])
1 | C/C(=C\COc1ccccc1)CC/C=C(\C)C1=CC(=O)C(C)(C)O1 | 40.3 µg/mL (≈ 123 µM) | 38.7 µg/mL (≈ 119 µM) | 44.2 µg/mL (≈ 135 µM) | 35.2 µg/mL (≈ 108 µM) | 29.4 µg/mL (≈ 90.1 µM) |  |  |  | 
2 | C/C(=C\COc1ccc2ccc(=O)oc2c1)C1=CC(=O)C(C)(C)O1 [GEIPARVARIN] | 8.25 µg/mL (≈ 25.3 µM) | 5.31 µg/mL (≈ 16.3 µM) | 7.87 µg/mL (≈ 24.1 µM) |  |  | 7.92 µg/mL (≈ 24.3 µM) | 1.64 µg/mL (≈ 5.03 µM) |  | 
3 | COc1cccc(OC/C=C(\C)CC/C=C(\C)C2=CC(=O)C(C)(C)O2)c1 |  |  | 45.9 µg/mL (≈ 129 µM) | 35.9 µg/mL (≈ 101 µM) | 34 µg/mL (≈ 95.4 µM) |  |  | 36.3 µg/mL (≈ 102 µM) | 45.8 µg/mL (≈ 128 µM)
4 | COc1cccc(OC/C=C(\C)CC/C=C(\C)C2CC(=O)C(C)(C)O2)c1 (stereo not given) |  |  | 68.7 µg/mL (≈ 192 µM) | 33.8 µg/mL (≈ 94.3 µM) | 51.5 µg/mL (≈ 144 µM) |  |  | 66.5 µg/mL (≈ 186 µM) | 50 µg/mL (≈ 139 µM)
5 | C/C(=C\COc1ccc2ccc(=O)oc2c1)CC/C=C(\C)C1=CC(=O)C(C)(C)O1 | 25.2 µg/mL (≈ 63.9 µM) | 39.7 µg/mL (≈ 101 µM) | 53.7 µg/mL (≈ 136 µM) |  |  | 28.5 µg/mL (≈ 72.2 µM) | 15.6 µg/mL (≈ 39.5 µM) |  | 
6 | C/C(=C\COc1ccc2ccc(=O)oc2c1)CC/C=C(\C)C1CC(=O)C(C)(C)O1 (stereo not given) | 50.7 µg/mL (≈ 128 µM) | 64.5 µg/mL (≈ 163 µM) | 54.2 µg/mL (≈ 137 µM) |  |  | 24.2 µg/mL (≈ 61 µM) | 42.9 µg/mL (≈ 108 µM) |  | 
7 | C/C(=C\COc1c(Cl)cccc1Cl)CC/C=C(\C)C1CC(=O)C(C)(C)O1 (stereo not given) | 59.9 µg/mL (≈ 151 µM) |  | 51.2 µg/mL (≈ 129 µM) | 50.5 µg/mL (≈ 127 µM) | 32.5 µg/mL (≈ 81.8 µM) |  |  | 58 µg/mL (≈ 146 µM) | 
8 | C/C(=C\COc1ccccc1)CC/C=C(\C)C1CC(=O)C(C)(C)O1 (stereo not given) |  |  | 59 µg/mL (≈ 180 µM) | 27.6 µg/mL (≈ 84 µM) | 43.1 µg/mL (≈ 131 µM) |  |  | 64 µg/mL (≈ 195 µM) | 50.7 µg/mL (≈ 154 µM)
9 | COc1ccc(OC/C=C(\C)CC/C=C(\C)C2=CC(=O)C(C)(C)O2)cc1 |  |  | 43.8 µg/mL (≈ 123 µM) | 38.6 µg/mL (≈ 108 µM) | 33.9 µg/mL (≈ 95.1 µM) |  |  | 40.2 µg/mL (≈ 113 µM) | 43 µg/mL (≈ 121 µM)
10 | C/C(=C\COc1ccc2ccccc2c1)CC/C=C(\C)C1=CC(=O)C(C)(C)O1 | 63.2 µg/mL (≈ 168 µM) | 47.4 µg/mL (≈ 126 µM) | 56.4 µg/mL (≈ 150 µM) | 51.6 µg/mL (≈ 137 µM) |  |  | 38.6 µg/mL (≈ 103 µM) |  | 
11 | C/C(=C\COc1c(Cl)cccc1Cl)CC/C=C(\C)C1=CC(=O)C(C)(C)O1 |  |  | 35.3 µg/mL (≈ 89.3 µM) | 27.4 µg/mL (≈ 69.3 µM) | 15.5 µg/mL (≈ 39.2 µM) |  |  | 30.7 µg/mL (≈ 77.7 µM) | 26.2 µg/mL (≈ 66.3 µM)
12 | C/C(=C\COc1ccc2ccc(=O)oc2c1)C1CC(=O)C(C)(C)O1 (stereo not given) | 226 µg/mL (≈ 688 µM) | 211 µg/mL (≈ 643 µM) | 215 µg/mL (≈ 655 µM) |  |  | 97.5 µg/mL (≈ 297 µM) | 107 µg/mL (≈ 326 µM) |  | 
13 | C/C(=C\COc1ccc2ccccc2c1)CC/C=C(\C)C1CC(=O)C(C)(C)O1 (stereo not given) | 47.9 µg/mL (≈ 127 µM) | 24.9 µg/mL (≈ 65.8 µM) | 38.4 µg/mL (≈ 101 µM) | 26.9 µg/mL (≈ 71.1 µM) |  |  | 48.8 µg/mL (≈ 129 µM) |  | 
